SENP7 inh = SENP7 protease inhibitors, primary screen, biochemical, luminescence, uHTS | Sentrin-specific protease 7 (Homo sapiens), Q9BQF6 | recombinant SENP7, Z-RLRGG-aminoluciferin luminescence, 40 min | inhibition, % at 5 µM | 1.5% of 330,000 active | AID 434973, 2010;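 active = inhibition above about 50% at the single test dose, limit read from the data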;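 note: plate controls were DMSO with enzyme for no effect and no enzyme buffer wells for full effect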
Target sequence (Q9BQF6 706-1050 limits assumed): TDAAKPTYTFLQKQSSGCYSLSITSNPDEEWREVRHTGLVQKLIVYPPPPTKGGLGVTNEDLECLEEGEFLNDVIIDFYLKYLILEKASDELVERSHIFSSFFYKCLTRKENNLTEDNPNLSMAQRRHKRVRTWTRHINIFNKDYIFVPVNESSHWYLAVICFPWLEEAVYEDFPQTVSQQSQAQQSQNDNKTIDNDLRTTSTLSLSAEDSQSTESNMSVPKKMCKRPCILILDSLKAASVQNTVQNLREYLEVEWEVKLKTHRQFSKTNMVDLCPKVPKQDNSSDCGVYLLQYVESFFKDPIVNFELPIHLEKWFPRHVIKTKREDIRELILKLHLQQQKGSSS
SENP8 block-1 = human SENP8 protease inhibitors, primary screen, biochemical, fluorescence, Nedd8 protein substrate, uHTS. 0.64% of 360,000 active. inhibition, % at 20 µM. Sentrin-specific protease 8 (Homo sapiens), Q96LD8. recombinant SENP8; in the data active = inhibition mostly above about 40%, no sharp cut-off; inactive = mostly below about 27%
Target sequence (Q96LD8 whole entry, looked up): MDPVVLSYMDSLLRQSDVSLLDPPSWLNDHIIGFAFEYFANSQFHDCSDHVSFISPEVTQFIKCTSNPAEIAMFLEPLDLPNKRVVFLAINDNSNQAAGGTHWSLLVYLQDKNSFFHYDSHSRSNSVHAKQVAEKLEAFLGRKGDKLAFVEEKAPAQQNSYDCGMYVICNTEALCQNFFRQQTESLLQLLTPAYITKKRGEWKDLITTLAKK
SENP8 block-2 = SENP8 protease inhibitors, primary screen, biochemical, luminescence | AID 2540, 2010 | 1.2% of 330,000 active | Sentrin-specific protease 8 (Homo sapiens), Q96LD8 | purified SENP8, Z-RLRGG-aminoluciferin cleavage | inhibition, % at 10 µM; in the data active = inhibition above about 50%
SENP6 block = SENP6 protease inhibitors, primary screen, biochemical, luminescence, uHTS. Recombinant SENP6 catalytic domain, aminoluciferin luminescence. inhibition, % at 10 µM. 1.8% of 330,000 active;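 active = inhibition above about 50% at the single tested dose, limit read from the data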;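 note: plate controls were DMSO wells with enzyme for no effect and DMSO wells lacking enzyme for full effect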
Platelet DG rel = inhibitors of platelet dense granule secretion, primary screen, cell-based, MLPCN, human platelets; human platelet-rich plasma, SFLLRN dense granule ATP release, luminescence; inhibition, %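 (compounds screened at 7.5 µM in platelet-rich plasma)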; 0.22% of 300,000 active; AID 1663, 2009;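 active = mean replicate score, as percent of positive control, at or above 50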
SENP1 inh = human SENP1 catalytic domain inhibitors, primary screen, biochemical, FRET, uHTS; recombinant SENP1 catalytic domain, CyPet-SUMO1-YPet FRET cleavage; AID 624204, 2012; inhibition, % at 10 µM; Sentrin-specific protease 1 (Homo sapiens), Q9P0U3; 0.21% of 360,000 active;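 active = inhibition at least 30% at 10 µM, raw YFP signal under a set limit, fluorescence ratio 0.5 to 1.5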;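 note: 0% = enzyme with DMSO and 100% = no enzyme wells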
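Material – human SENP1 catalytic domain · Input – SENP1 enzyme, 20 pM final · Compound dosing – single concentration of 10 µM compound, 0.5% DMSO final · Timing – enzyme reaction for 50 min at room temperature, dark · Measured by – FRET fluorescence in CFP and YFP emission channels · Control set – no-enzyme wells low, DMSO-plus-enzyme wells high control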
SENP1 inh conf = human SENP1 catalytic domain inhibitors, confirmation, biochemical, FRET endpoint, single concentration; shares compounds with SENP1 inh; recombinant SENP1, CyPet-SUMO1-YPet FRET cleavage; inhibition, % at 10 µM; 34% of 520 active; in the data active = inhibition mostly above about 35%, no sharp cut-off; inactive = mostly below about 32%;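 note: 0% = enzyme with DMSO and 100% = no enzyme control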
SENP1 kinetic = human SENP1 catalytic domain inhibitors, confirmation, biochemical, kinetic FRET, single concentration. recombinant SENP1, CyPet-SUMO1-YPet FRET kinetic cleavage. 26% of 520 active. shares compounds with SENP1 inh. AID 651690, 2012. inhibition, % at 10 µM; in the data active = inhibition mostly above about 32%, no sharp cut-off; inactive = mostly below about 29%;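 note: 0% = DMSO with enzyme and 100% = no enzyme substrate only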
* = called active by the depositor; x = not tested or not shown. In the library only some 2.6% were active in any assay of this set; here they are far more common.

SMILES	SENP7 inh	SENP8 block-1	SENP8 block-2	SENP6 block	Platelet DG rel	SENP1 inh	SENP1 inh conf	SENP1 kinetic
S=C(Nc1cccc(Cl)c1)Nc1cccc2cnccc12	x	-204.4	x	x	x	-25.5	x	x
NC(=O)CCC(C(=O)O)N1C(=O)c2ccc(O)cc2C1=O (stereo not given)	-14.3	4.6	-6.7	3.2	-0.5	44.0*	36.8*	24.1
CCN(CC)CCNc1ccc(CO)c2oc3ccccc3c(=O)c12	x	17.0	x	x	x	46.8*	48.0*	39.5*
O=C(NNc1nc2c(F)cccc2s1)c1cc(=O)c2ccccc2o1	73.6*	22.7	94.2*	98.3*	1.6	32.7*	65.8*	56.8*
Cc1ccc2[nH]c(CNC(=O)c3ccc(F)cc3)cc2c1	3.9	-1.5	3.9	14.6	-4.7	-2.4	x	x
CCOC(=O)c1sc2cc([N+](=O)[O-])cc(SCCO)c2c1N	0.8	20.3	-4.6	-1.3	-7.2	50.1*	20.3	12.2
COCc1nnc(NC(=O)c2ccc(OC)cc2OC)s1	10.9	23.2	-7.5	-23.4	-4.7	48.1*	-9.9	0.5
O=C1C=C(c2cccc(Cl)c2O)C[C@@H](c2ccc3c(c2)OCO3)C1	1.2	-17.2	8.0	-5.5	x	49.9*	95.4*	76.8*
CC(/C=N/Nc1nc(C)cc(=O)[nH]1)=C\c1ccccc1	13.7	-93.4	1.5	19.8	0.2	0.5	x	x
Cc1c(NC(=O)c2ccccc2NC(=O)c2ccccc2)cccc1C(=O)O	-4.7	9.4	-12.5	-26.1	3.7	2.0	x	x
C/C(=N\NC(=O)c1cccc2ccccc12)c1cccs1	-0.1	10.1	1.5	-7.5	4.5	2.0	x	x
Cc1ccc(CNC(=O)CCS(=O)(=O)c2ccc3c(c2)CC(C)N3C(=O)C2CC2)cc1 (stereo not given)	-9.0	8.9	9.9	8.8	2.8	0.1	x	x
COc1ccc(Nc2nnc(SCc3cc(=O)n4ccsc4n3)s2)cc1	8.9	-12.6	5.8	-7.1	1.7	31.3*	36.8*	31.6
Cc1cc(C)c(C(=O)C(C)OC(=O)Cn2cnc3c2c(=O)n(C)c(=O)n3C)cc1C (stereo not given)	-14.5	13.1	4.8	1.6	-1.7	0.5	x	x
O=C(CN1CCN(S(=O)(=O)N2CCCCC2)CC1)Nc1ccc(Br)cc1	1.0	1.3	-0.3	-21.5	-0.7	1.5	x	x
Cc1ccccc1CN1CCN(C(=O)c2ccc(F)cc2)CC1	-10.9	7.7	-14.9	0.3	1.4	0.2	x	x
Cc1ccc(S(=O)(=O)N2[C@@H](c3ccc(C(C)C)cc3)C(C(=O)O)=C[C@H]2C(C)(C)C)cc1	1.9	15.2	13.1	5.1	x	3.0	x	x
COc1ccc(CCCNC(=O)C2Cc3c(-c4ccc(NC(C)=O)cc4)ccnc3O2)cc1 (stereo not given)	x	0.3	x	x	x	1.0	x	x
COc1ccc(Cl)cc1NC(=O)Nc1ccccc1SC	-0.1	10.1	-0.5	-8.2	-4.6	-0.7	x	x
COc1ccc(N2CCN(C(=O)c3ccc4c(c3)NC(=O)C(CSCc3ccccc3F)N4)CC2)cc1 (stereo not given)	x	31.7	x	x	x	33.0*	5.8	8.9
Cc1ccc(CNC(=O)CC(C)S(=O)(=O)c2ccc3c(c2)NC(=O)CS3)o1 (stereo not given)	-7.9	13.1	-8.7	-4.4	-3.6	36.4*	17.8	23.7*
N/C(=N\OC(=O)c1ccc(Br)cc1)c1cccc([N+](=O)[O-])c1	16.3	7.7	-18.5	21.5	1.1	7.5	x	x
CCOC(=O)c1sc2nc(C)nc(NCc3ccc(F)cc3)c2c1C	-1.4	-330.9	1.7	-26.9	9.0	36.4*	-18.9	17.9
CNc1cc([N+](=O)[O-])ccc1N/C=C/C(=O)c1ccc2c(c1)OCO2	-4.8	28.8	-8.9	3.1	3.6	27.2	x	x
Cc1ccccc1C(=O)NNC(=S)NC(=O)c1ccc(Cl)cc1Cl	-1.0	19.0	6.8	18.3	-4.6	0.5	x	x
SMILES	SENP7 inh	SENP8 block-1	SENP8 block-2	SENP6 block	Platelet DG rel	SENP1 inh	SENP1 inh conf	SENP1 kinetic
CCOc1cc(N2CCOCC2)c(OCC)cc1NC(=O)CCS(=O)(=O)c1ccc(Cl)cc1	-7.1	27.0	-8.2	-5.8	-7.5	37.0*	14.0	14.2
COc1ccc([C@H]2CC(=O)C=C(c3cccc(Cl)c3O)C2)cc1OC	-2.8	8.8	7.5	-3.4	x	33.2*	74.0*	61.7*
COc1ccc(S(=O)(=O)N2CCC(C(=O)Nc3ccc(S(=O)(=O)N4CCCC4)cc3)CC2)cc1OC	-7.1	-2.5	-7.0	1.5	6.3	0.7	x	x
COc1cc(/C=C/c2noc(-c3ccccc3O)n2)cc(OC)c1OC	-3.6	-433.0	-16.2	-23.7	-4.6	1.1	x	x
CC(C)C(C)NC(=O)CN1C(=O)NC2(CCc3ccccc32)C1=O (stereo not given)	2.4	13.1	12.4	-2.7	-3.3	-5.6	x	x
CCn1c(C)nc2cc(C(=O)N/N=C/c3ccc(N4CCOCC4)cc3)ccc21	2.7	-368.4	-1.5	13.4	11.5	35.1*	28.0	26.3
CC(=O)Nc1cc(-c2ccc(N3CCN(C)CC3)cc2)cn2c(-c3ccc(F)c(Cl)c3)cnc12	x	-493.4	x	x	x	41.9*	20.1	21.6
COc1ccc(CNC(=O)CNC(=O)c2cccs2)c(OC)c1	-4.1	9.5	-0.2	-1.5	-0.9	0.0	x	x
CCOC(=O)c1sc2cc([N+](=O)[O-])cc(SCC(=O)OC)c2c1N	11.5	23.3	5.3	-9.5	-9.8	65.5*	24.8	2.2
COc1cc([C@H]2c3c(cc(OC)c(O)c3OC)C[C@@H](CO)[C@@H]2CO[C@@H]2O[C@H](CO)[C@@H](O)[C@H](O)[C@H]2O)cc(OC)c1O	7.1	-3.2	-8.2	-10.1	x	39.8*	33.2*	21.9
CCN(C[C@H]1N[C@@](CC)(C(=O)OC)[C@H]2C(=O)N(C)C(=O)[C@@H]12)C(=O)NC(C)C	-5.4	9.0	8.9	-2.0	x	1.9	x	x
Cc1ccccc1C[n+]1cccc2ccccc21	0.7	12.2	-7.0	-3.4	-5.0	34.1*	6.4	2.5
O=C(Nc1ccc(NC(=O)c2cccs2)cc1)c1cccs1	26.0	1.3	-15.2	-21.9	6.9	0.1	x	x
CCCN(CC(=O)Nc1ccccc1C)C(=O)CCN1C(=O)c2cccc([N+](=O)[O-])c2C1=O	-3.0	15.1	-2.6	-9.9	3.7	38.0*	19.0	19.9
O=C1C=C(Nc2ccc(Cl)cc2)C(=O)N1c1ccc(Cl)cc1	3.6	11.5	-0.1	-2.8	2.1	34.4*	37.9*	37.5*

High-throughput results as filed in PubChem BioAssay.
